One experiment concerns Giardia intestinalis. Briefly: Antiprotozoal activity against axenically grown trophozoites of Giardia lamblia IMSS:0989:1 after 48 hrs by MTT method. It is filed as functional, organism-based. To be noted: Giardia duodenalis. The essentials:
(§1)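 Log-phase trophozoites from axenic culture: E. histolytica in TYI-S-33 with 10% bovine serum (inoculum 6 × 10³/mL), G. lamblia in modified TYI-S-33 with 10% calf serum (inoculum 5 × 10⁴/mL). Test material in DMSO/medium at 2.5–200 µg/mL, 48 h, 37 °C. Counted by haemocytometer, then MTT (0.075% final) plus PMS, 45 min, A570. Inhibition converted to probits and regressed on log concentration to give IC50. Duplicates, repeated at least three times.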

Another experiment relates to Entamoeba histolytica. Briefly: Antiprotozoal activity against axenically grown trophozoites of Entamoeba histolytica HM1-IMSS after 48 hrs by MTT method. Format: functional, organism-based. The procedure, abridged: as §1
The next experiment relates to MCF7. The experiment can be described thus: Cytotoxicity against human MCF7 cells after 7 days by MTT method. It is filed as functional, cell-based. The procedure, abridged: (§2)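 Run at the Purdue Cell Culture Laboratory as a seven-day MTT assay on human solid tumour lines, with adriamycin as the positive control.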
On the technique in general: Formazan colour is commonly taken as a measure of viable cells.

For a further experiment, the system named is HT-29. The experiment can be described thus: Cytotoxicity against human HT-29 cells after 7 days by MTT method. Format: functional, cell-based. The procedure, abridged: as §2
The test system of the next experiment is A549. Briefly: Cytotoxicity against human A549 cells after 7 days by MTT method. It is filed as functional, cell-based. The procedure, abridged: as §2

Structures are written as SMILES. ≈ marks a conversion by molar mass, not a printed value. Calls of active or inactive are those of the source. The calls are words filed in the database; no cut-off is given here.

Usually IC50 stands for the concentration that gives 50% inhibition. For the compound `CC1(C)CC[C@]2(C(=O)O)CC[C@]3(C)C(=CC[C@@H]4[C@@]5(C)CC[C@H](C(=O)/C=C/c6ccc(O)c(O)c6)C(C)(C)[C@@H]5CC[C@]43C)[C@@H]2C1`, the IC50 turned out to be 31.2 µg/mL (≈ 51.8 µM) in the experiment on Giardia intestinalis and 22.6 µg/mL (≈ 37.5 µM) with Entamoeba histolytica. Also, the result in the experiment with MCF7, in the experiment on HT-29 and in the experiment on A549 was inactive.

As to `COC(=O)c1cc(O)c(O)c(O)c1` [GALLIC ACID METHYL ESTER], the results for the IC50 in the experiment on Giardia intestinalis and in the experiment on Entamoeba histolytica were 49.2 µg/mL (≈ 267 µM) and 144 µg/mL (≈ 780 µM), respectively. For the same compound, the outcome in the experiment on MCF7, with HT-29 and in the experiment with A549 was inactive.

In the case of `Oc1ccc([C@H]2Oc3c(c(O)cc4c3[C@H]3c5c(O)cc(O)cc5O[C@@](c5ccc(O)cc5)(O4)[C@@H]3O)C[C@@H]2O)cc1` [GERANIN A], the results for the IC50 in the experiment on Giardia intestinalis and in the experiment with Entamoeba histolytica were 2.4 µg/mL (≈ 4.41 µM) and 185 µg/mL (≈ 339 µM), respectively. In addition, the result in the experiment on MCF7, with HT-29 and with A549 was inactive.

`Oc1ccc([C@H]2Oc3c(c(O)cc4c3[C@H]3c5c(O)cc(O)cc5O[C@@](c5ccc(O)c(O)c5)(O4)[C@@H]3O)C[C@@H]2O)cc1` [GERANIN B]: the half-inhibitory concentration (IC50) in the experiment on Giardia intestinalis was 6 µg/mL (≈ 10.7 µM); in the experiment on Entamoeba histolytica, 13.6 µg/mL (≈ 24.3 µM). The result in the experiment with MCF7, with HT-29 and with A549 was inactive.

For `O=c1c(O[C@@H]2O[C@H](CO)[C@H](O)[C@H](O)[C@H]2O)c(-c2ccc(O)c(O)c2)oc2cc(O)cc(O)c12` [HYPEROSIDE], the IC50 in the experiment with Giardia intestinalis came to 85.1 µg/mL (≈ 183 µM); in the experiment on Entamoeba histolytica it was 109 µg/mL (≈ 235 µM). The result in the experiment on MCF7, with HT-29 and in the experiment on A549 was inactive.

As for `Cc1ncc([N+](=O)[O-])n1CCO` [METRONIDAZOLE], the IC50 in the experiment with Entamoeba histolytica turned out to be 0.04 µg/mL (≈ 0.234 µM). Further, the outcome in the experiment with MCF7, in the experiment on HT-29 and with A549 was inactive.
